The values below come from ChEMBL document CHEMBL4177546, “Development of a Selective Inhibitor of Protein Arginine Deiminase 2” (J Med Chem, 2017).

Bounds are passed on as bounds.

Data set [1] is filed under the species Homo sapiens. As to the kind of experiment: Selectivity ratio of Kinact/Ki for recombinant full length N-terminal GST-tagged human PAD4 expressed in Escherichia coli Rosetta to Kinact/Ki for recombinant His6-tagged PAD3 (unknown origin). Put shortly:
(§1)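 Enzyme at 2.0 μM (PAD1, PAD2, PAD4) or 5.0 μM (PAD3) incubated at 37 °C with various inhibitor concentrations in 50 mM HEPES, 10 mM CaCl₂, 2 mM DTT, pH 7.6. Timed aliquots moved into substrate mix: 10 mM BAEE, or 10 mM BAA for PAD3. […] Selectivity ratios taken from these values.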

Data set [2] is filed under the species Homo sapiens. In words: Selectivity ratio of Kinact/Ki for recombinant His6-tagged PAD1 (unknown origin) to Kinact/Ki for recombinant His6-tagged PAD3 (unknown origin). The gist of the method: as §1
For data set [3], the species on record is Homo sapiens. As to the kind of experiment: Selectivity ratio of Kinact/Ki for recombinant human PAD2 expressed in Escherichia coli BL21(DE3)pLysS to Kinact/Ki for recombinant His6-tagged PAD3 (unknown origin). Put shortly:
as §1

Data set [4] concerns the target T1, Protein-arginine deiminase type-2 (Homo sapiens, UniProt Q9Y2J8). As to the kind of experiment: Binding affinity to human PAD2 expressed in HEK293T cells assessed as protein occupancy at 25 uM preincubated for 15 mins followed by ionomycin addition measured after 1 hr in presence of CaCl2 by RIBFA probe based SDS-PAGE analysis relative to control. It is filed as cell-based. The gist of the method:
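Adherent HEK293T/PAD2 cells at 80–90% confluence in HBS with 2 mM CaCl₂ at 37 °C. Inhibitor (in DMSO) added for 15 min, then ionomycin (0.5 μM final) for 1 h. Cells washed and lysed in 1% Triton X-100. Lysate (2 μg/μL) labelled with RIBFA probe (2 μM) plus 2 mM CaCl₂ for 1 h at 37 °C. Gel resolved and fluorescence scanned (~546/579 nm). PAD2 occupancy expressed relative to DMSO control.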

Data set [5] deals with T1, Protein-arginine deiminase type-2. In words: Binding affinity to human PAD2 expressed in HEK293T cells assessed as decrease in histone H3 citrulination incubated for 3 hrs in presence of ionomycin/CaCl2 by SDS-PAGE analysis. It is filed as cell-based. Put shortly:
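HEK293T stably overexpressing human PAD2, 4 × 10⁵ cells in HBS, given ionomycin (10 μM), CaCl₂ (1 mM) and varying inhibitor concentrations (1% DMSO) for 3 h. Lysed with 1% Triton X-100 and sonicated at 0 °C. 1 μg protein run on SDS-PAGE, western blotted with antibodies to histone H3 and to citrullinated H3 (Cit 2,8,17), and imaged on Licor. EC50 taken from CitH3 intensity.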

The nature of data set [6]: Safety index, ratio of compound EC50 to BB-Cl-amide EC50 for cytotoxicity against HEK293T cells. It is filed as cell-based, HEK-293T. The note with it: human, read-out: Ratio EC50.
The target in data set [7] is T1, Protein-arginine deiminase type-2. As to the kind of experiment: Binding affinity to human PAD2 expressed in HEK293T cells assessed as protein occupancy preincubated for 15 mins followed by ionomycin addition measured after 1 hr in presence of CaCl2 by RIBFA probe based SDS-PAGE analysis. It is filed as cell-based. The gist of the method:
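Adherent HEK293T/PAD2 cells at 80–90% confluence in HBS with 2 mM CaCl₂ at 37 °C. Inhibitor (in DMSO) added for 15 min, then ionomycin (0.5 μM final) for 1 h. Cells washed and lysed in 1% Triton X-100. Lysate (2 μg/μL) labelled with RIBFA probe (2 μM) plus 2 mM CaCl₂ for 1 h at 37 °C. PAD2 occupancy expressed relative to DMSO control.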

The species named for data set [8] is Homo sapiens. In words: Selectivity ratio of Kinact/Ki for recombinant His6-tagged PAD1 (unknown origin) to Kinact/Ki for recombinant full length N-terminal GST-tagged human PAD4 expressed in Escherichia coli Rosetta cells. The gist of the method: as §1
The species named for data set [9] is Homo sapiens. In words: Selectivity ratio of Kinact/Ki for recombinant His6-tagged PAD3 (unknown origin) to Kinact/Ki for recombinant full length N-terminal GST-tagged human PAD4 expressed in Escherichia coli Rosetta cells. Put shortly:
as §1

The species entered for data set [10] is Homo sapiens. As to the kind of experiment: Selectivity ratio of Kinact/Ki for recombinant human PAD2 expressed in Escherichia coli BL21(DE3)pLysS cells to Kinact/Ki for recombinant full length N-terminal GST-tagged human PAD4 expressed in Escherichia coli Rosetta cells. Put shortly: as §1
For data set [11], the species on record is Homo sapiens. As to the kind of experiment: Selectivity ratio of Kinact/Ki for recombinant His6-tagged PAD1 (unknown origin) to Kinact/Ki for recombinant human PAD2 expressed in Escherichia coli BL21(DE3)pLysS cells. Put shortly:
as §1

The species entered for data set [12] is Homo sapiens. As to the kind of experiment: Selectivity ratio of Kinact/Ki for recombinant full length N-terminal GST-tagged human PAD4 expressed in Escherichia coli Rosetta cells to Kinact/Ki for recombinant human PAD2 expressed in Escherichia coli BL21(DE3)pLysS cells. Put shortly: as §1
For data set [13], the species on record is Homo sapiens. In words: Selectivity ratio of Kinact/Ki for recombinant His6-tagged PAD3 (unknown origin) to Kinact/Ki for recombinant human PAD2 expressed in Escherichia coli BL21(DE3)pLysS cells. The gist of the method: as §1
The species named for data set [14] is Homo sapiens. As to the kind of experiment: Selectivity ratio of Kinact/Ki for recombinant human PAD2 expressed in Escherichia coli BL21(DE3)pLysS cells to Kinact/Ki for recombinant His6-tagged PAD1 (unknown origin). The gist of the method: as §1

T1 sequence (Q9Y2J8 whole entry): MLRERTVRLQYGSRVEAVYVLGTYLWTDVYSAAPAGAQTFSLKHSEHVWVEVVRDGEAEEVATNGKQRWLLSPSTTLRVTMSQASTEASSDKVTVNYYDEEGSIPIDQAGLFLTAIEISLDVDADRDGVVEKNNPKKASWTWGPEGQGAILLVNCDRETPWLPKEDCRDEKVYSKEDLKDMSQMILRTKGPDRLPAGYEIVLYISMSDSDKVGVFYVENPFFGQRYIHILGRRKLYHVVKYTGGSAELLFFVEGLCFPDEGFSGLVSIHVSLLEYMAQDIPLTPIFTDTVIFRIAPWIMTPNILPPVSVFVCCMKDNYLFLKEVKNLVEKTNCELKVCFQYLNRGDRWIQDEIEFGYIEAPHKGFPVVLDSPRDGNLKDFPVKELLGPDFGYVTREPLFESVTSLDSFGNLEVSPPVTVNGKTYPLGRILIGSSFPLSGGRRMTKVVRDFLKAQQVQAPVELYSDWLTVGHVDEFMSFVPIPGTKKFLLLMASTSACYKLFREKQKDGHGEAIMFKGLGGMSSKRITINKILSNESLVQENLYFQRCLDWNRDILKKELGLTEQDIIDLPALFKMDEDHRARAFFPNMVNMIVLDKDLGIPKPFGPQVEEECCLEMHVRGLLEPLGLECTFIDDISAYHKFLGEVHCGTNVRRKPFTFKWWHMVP

For the compound `CC(C)n1c([C@H](CCCNC(=N)CF)NC(=O)c2cccc3c2C(=O)NC3)nc2ccccc21`, the Selectivity ratio in the data set listed under Homo sapiens [1] was 2.4; in the data set listed under Homo sapiens [2] it was 12; in the data set filed under Homo sapiens [3] it was 20.
As for `COc1cccc2c1nc([C@H](CCCNC(=N)CF)NC(=O)c1cccc3c1C(=O)N(C1CC1)C3)n2C`, the Selectivity ratio in the data set listed under Homo sapiens [1] was 3.8; in the data set listed under Homo sapiens [2], 38; in the data set listed under Homo sapiens [3], 77. The Activity in [4] was < 37%.
As for `CCN1Cc2cccc(C(=O)N[C@@H](CCCNC(=N)CCl)c3nc4c(OC)cccc4n3C)c2C1=O`, the Selectivity ratio turned out to be 1.3 in the data set filed under Homo sapiens [1], 3.9 in the data set listed under Homo sapiens [2] and 5 in the data set filed under Homo sapiens [3].
In the case of `COc1cccc2c1nc([C@H](CCCNC(=N)CCl)NC(=O)c1cccc3c1C(=O)NC3)n2C`, the values for the Selectivity ratio in the data set listed under Homo sapiens [1], in the data set listed under Homo sapiens [2] and in the data set filed under Homo sapiens [3] were 1.3, 3.9 and 3.9, respectively.
A word on the EC50: it is the concentration needed to bring the measured effect to its halfway point. With `COc1ccc2c(c1)nc([C@H](CCCNC(=N)CF)NC(=O)c1cccc3c1C(=O)NC3)n2C`, the EC50 in data set [5] came to 2.1 µM; in [7] it was 5.9 µM. The Selectivity ratio in the data set listed under Homo sapiens [1] came out at 1.2; in the data set filed under Homo sapiens [2], 121; in the data set filed under Homo sapiens [3], 114. The Activity in [4] is > 60%. In [6], the selectivity ratio is > 30.
As to `COc1cccc2c1nc([C@H](CCCNC(=N)CF)NC(=O)c1cccc3c1C(=O)N(C)C3)n2C`, the Selectivity ratio in the data set listed under Homo sapiens [1] was determined as 1.1; in the data set filed under Homo sapiens [2] it was 30; in the data set filed under Homo sapiens [3], 106. In data set [4], the Activity was < 37%.
With `Cn1c([C@H](CCCNC(=N)CCl)NC(=O)c2ccccc2C(=O)O)nc2ccccc21`, the figures for the Selectivity ratio in the data set filed under Homo sapiens [1], in the data set listed under Homo sapiens [2] and in the data set filed under Homo sapiens [3] were 1, 4.3 and 1.9, respectively.
Regarding `CCOc1cccc2c1nc([C@H](CCCNC(=N)CF)NC(=O)c1cccc3c1C(=O)NC3)n2C`, the EC50 is 2.7 µM in [5] and 8.3 µM in [7]. Moreover, the Selectivity ratio was determined as 65 in the data set listed under Homo sapiens [8], 79 in the data set filed under Homo sapiens [3], 1.2 in the data set listed under Homo sapiens [9] and 95 in the data set filed under Homo sapiens [10]. Moreover, the Activity in data set [4] is > 60%. Also, the selectivity ratio in [6] is > 30.
Regarding `CCn1c([C@H](CCCNC(=N)CF)NC(=O)c2cccc3c2C(=O)NC3)nc2c(OC)cccc21`, the EC50 in data set [5] turned out to be 2.4 µM; in [7], 7.6 µM. Also, the Selectivity ratio worked out at 38 in the data set filed under Homo sapiens [8], 1 in the data set filed under Homo sapiens [9] and 32 in the data set filed under Homo sapiens [10]. Moreover, the Activity in data set [4] is > 60%. In addition, the selectivity ratio in data set [6] was > 30.
With `N=C(CCl)NCCC[C@H](NC(=O)c1ccccc1C(=O)O)c1nc2ccccc2[nH]1`, the Selectivity ratio was determined as 8.3 in the data set filed under Homo sapiens [11], 9 in the data set listed under Homo sapiens [12] and 6.2 in the data set listed under Homo sapiens [13].
Take `CCN1Cc2cccc(C(=O)N[C@@H](CCCNC(=N)CF)c3nc4cc(OC)ccc4n3C)c2C1=O`: the Selectivity ratio in the data set listed under Homo sapiens [1] came to 3.8; in the data set filed under Homo sapiens [2], 47; in the data set filed under Homo sapiens [3] it was 125.
Consider `COc1cccc2c1nc([C@H](CCCNC(=N)CF)NC(=O)c1cccc3c1C(=O)N(C(C)C)C3)n2C`, for which the Selectivity ratio in the data set listed under Homo sapiens [1] is 2.6; in the data set listed under Homo sapiens [2], 32; in the data set listed under Homo sapiens [3] it was 58. Further, in [4], the Activity is < 37%.
As to `Cn1c([C@H](CCCNC(=N)CF)NC(=O)c2cccc3c2C(=O)NC3)nc2ccccc21`, the Selectivity ratio in the data set listed under Homo sapiens [1] stood at 1; in the data set listed under Homo sapiens [2], 25; in the data set filed under Homo sapiens [3], 8.9.
The matching figures for `CCN1Cc2cccc(C(=O)N[C@@H](CCCNC(=N)CCl)c3nc4ccccc4[nH]3)c2C1=O`: 1.4, 4.3 and 1.5.
Consider `CCN1Cc2cccc(C(=O)N[C@@H](CCCNC(=N)CF)c3nc4c(OC)cccc4n3C)c2C1=O`, for which the Selectivity ratio in the data set listed under Homo sapiens [8] turned out to be 16; in the data set filed under Homo sapiens [3], 85; in the data set listed under Homo sapiens [14] it was 5; in the data set listed under Homo sapiens [9] it was 1; in the data set listed under Homo sapiens [10], 85. Further, in data set [4], the Activity is < 37%.
On to `CCn1c([C@H](CCCNC(=N)CCl)NC(=O)c2ccccc2C(=O)O)nc2ccccc21`, for which the Selectivity ratio was found to be 1.2 in the data set filed under Homo sapiens [1], 4.3 in the data set filed under Homo sapiens [2] and 1.6 in the data set filed under Homo sapiens [3].
For `COc1ccc2[nH]c([C@H](CCCNC(=N)CCl)NC(=O)c3cccc4c3C(=O)NC4)nc2c1`, the Selectivity ratio was 2.2 in the data set listed under Homo sapiens [1], 7.3 in the data set filed under Homo sapiens [2], 3.5 to 114 in the data set filed under Homo sapiens [3] and 95 in the data set listed under Homo sapiens [10].
The matching figures for `COc1ccc2[nH]c([C@H](CCCNC(=N)CF)NC(=O)c3cccc4c3C(=O)NC4)nc2c1`: 3.5, 13, 5.4 to 114 and 95.
Consider `CCN1Cc2cccc(C(=O)N[C@@H](CCCNC(=N)CCl)c3nc4ccccc4n3C)c2C1=O`, for which the Selectivity ratio in the data set filed under Homo sapiens [1] came out at 1.2; in the data set listed under Homo sapiens [2] it was 21; in the data set listed under Homo sapiens [3], 19.
As for `N=C(CF)NCCC[C@H](NC(=O)c1cccc2c1C(=O)NC2)c1nc2ccccc2[nH]1`, the Selectivity ratio in the data set filed under Homo sapiens [1] came to 10; in the data set listed under Homo sapiens [2] it was 24; in the data set listed under Homo sapiens [3], 3.3.
Take `COc1cccc2c1nc([C@H](CCCNC(=N)CF)NC(=O)c1cccc3c1C(=O)NC3)n2C`: the EC50 in data set [5] was 0.4 µM; in [7], 9.5 µM. For the same compound, the Selectivity ratio in the data set listed under Homo sapiens [1] amounted to 3.2; in the data set listed under Homo sapiens [2] it was 29; in the data set listed under Homo sapiens [3] it was 47; in the data set filed under Homo sapiens [14], 1.6; in the data set filed under Homo sapiens [10], 15. In data set [4], the Activity was > 60%. Also, the selectivity ratio in [6] is > 30.
Turning to `CCN1Cc2cccc(C(=O)N[C@@H](CCCNC(=N)CF)c3nc4ccccc4[nH]3)c2C1=O`, the results for the Selectivity ratio in the data set filed under Homo sapiens [11], in the data set listed under Homo sapiens [12] and in the data set listed under Homo sapiens [13] were 3.4, 1 and 1, respectively.
Take `CCn1c([C@H](CCCNC(=N)CF)NC(=O)c2cccc3c2C(=O)NC3)nc2ccccc21`: the Selectivity ratio came out at 1.7 in the data set listed under Homo sapiens [1]; 37 in the data set filed under Homo sapiens [2]; 56 in the data set listed under Homo sapiens [3]; 2 in the data set filed under Homo sapiens [14]; 33 in the data set listed under Homo sapiens [10].
On to `N=C(CCl)NCCC[C@H](NC(=O)c1cccc2c1C(=O)NC2)c1nc2ccccc2[nH]1`, for which the values for the Selectivity ratio in the data set filed under Homo sapiens [1], in the data set filed under Homo sapiens [2] and in the data set filed under Homo sapiens [3] were 2.1, 6.5 and 2.3, respectively.
Regarding `CCN1Cc2cccc(C(=O)N[C@@H](CCCNC(=N)CF)c3nc4ccccc4n3CC)c2C1=O`, the Selectivity ratio in the data set listed under Homo sapiens [8] is 19; in the data set listed under Homo sapiens [14], 2; in the data set filed under Homo sapiens [9], 1; in the data set listed under Homo sapiens [10], 33.
For `N=C(CF)NCCC[C@H](NC(=O)c1ccccc1C(=O)O)c1nc2ccccc2[nH]1`, the Selectivity ratio is 11 in the data set filed under Homo sapiens [11], 16 in the data set listed under Homo sapiens [12] and 4.3 in the data set listed under Homo sapiens [13].
